# Measured values from different studies.
# Each line is one published result; the experiments were not run side by side.
# Target: Casein kinase I isoform alpha (CSNK1A1, Homo sapiens, UniProt P48729)
Structure (SMILES),assay,test system,conditions,measurement,result
CN(C)C1CCN(CC#Cc2nn(C3CCCC3)c3nc(NCc4ccccc4)ncc23)C1 (centres unmarked),"enzyme activity, inhibitor, FRET",,1 µM,inhibition,2%
C[S+]([O-])c1ccc(-c2nc(-c3ccncc3)c(-c3ccc(F)cc3)[nH]2)cc1 (centres unmarked),cell-free assay,,0.5 µM,remaining signal,63.9%
CCN1CCN(Cc2ccc(NC(=O)c3ccc(C)c(Oc4ccnc5[nH]ccc45)c3)cc2C(F)(F)F)CC1,"target engagement in cells, inhibitor, chemoproteomics",A-375,50 nM,inhibition,-28%
Nc1c(C(=O)NCc2ccc(C(=O)NCCCC3CCCCC3)cc2)cnn1-c1ccccc1,"cell-free assay, competition with immobilised ligand",,0.1 µM,remaining binding,100%
N#CCCc1ccc2c(c1)-c1[nH]c3ccc([N+](=O)[O-])cc3c1CC(=O)N2,cell-free assay,,0.5 µM,remaining signal,95.1%
COc1cccc2c(NCc3ccccc3)nc(-n3c(N)nc4ccccc43)nc12,"target engagement in cells, inhibitor, chemoproteomics",,20 mM,inhibition,4.9%
CC(C)(C)c1nc2c(s1)c1nc(N)ncc1c1ccc(NS(=O)(=O)c3c(F)cccc3F)c(F)c12,"enzyme activity, inhibitor, radiometric",,1 µM,remaining activity,86%
CCCS(=O)(=O)Nc1ccc(F)c(C(=O)c2c[nH]c3ncc(-c4ccc(Cl)cc4)cc23)c1F,"enzyme activity, inhibitor",,1 µM,inhibition,< 10%
COc1cc2ncnc(Nc3ccc(Oc4ccccc4)c(C)c3C)c2cc1OC,"enzyme activity, inhibitor",,1 µM,inhibition,3%
CN(C)C(=O)Cn1cc(-c2nc(C3(c4ccc(-c5cnc(N)nc5)cc4)CC3)no2)cn1,"cell-free assay, competition with immobilised ligand",,1 µM,remaining binding,62%
COc1cc2c(Nc3ccc(Br)cc3F)ncnc2cc1OCC1CCN(C)CC1,cell-free assay,,0.5 µM,remaining signal,102%
O=C(NS(=O)(=O)c1ccc(NCC2CCOCC2)c([N+](=O)[O-])c1)c1ccc(N2CCN(Cc3ccc(C(F)(F)F)cc3-c3ccc(Cl)cc3)CC2)cc1Oc1cnc2[nH]ccc2c1,"cell-free assay, competition with immobilised ligand",,1 µM,remaining binding,96%
CCN1CCN(Cc2ccc(NC(=O)c3ccc(C)c(/C=C/c4cnc5[nH]ccc5c4OC)c3)cc2C(F)(F)F)CC1,"target engagement in cells, inhibitor, chemoproteomics",A-375,0.5 µM,inhibition,-75.1%
Cc1cc(-n2nc(Cc3cc(F)cc(C(F)(F)F)c3)nc2C)ccc1C(N)=O,"cell-free assay, competition with immobilised ligand",,1 µM,remaining binding,100%
CN(CCCC(F)(F)F)c1nccc(-c2cnn3ncccc23)n1,binding,,1 µM,remaining binding,86%
O=C(Nc1cnn(-c2csc(C(=O)NC3COC3)c2)c1)Nc1c(F)cccc1Cl,"enzyme activity, inhibitor",,5 µM,remaining activity,76.6%
COc1cc(-c2cn(C3CCc4c(F)cccc4N(CC(F)(F)F)C3=O)nn2)ccc1-n1cnc(C)c1 (centres unmarked),"cell-free assay, competition with immobilised ligand",,1 µM,remaining binding,100%
